Holding throughout (type): functional
In experiment [1] the test system is Staphylococcus aureus. As to the kind of experiment: Antibacterial activity against Staphylococcus aureus ATCC 25923 after 24 hrs by twofold serial dilution technique. To be noted: ATCC 25923, 24 h. In a few lines: (§1)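 Broth microdilution in Mueller-Hinton broth. Isolates were subcultured overnight on MHA at 37 °C and passaged at least twice. McFarland 0.5 cultures […] were diluted to 10⁵ cfu/ml, giving 10⁴ cfu/ml per well, over two-fold compound dilutions. Plates were incubated at 37 °C in a humid chamber for 24 h. MIC was the lowest concentration completely inhibiting macroscopic growth. Triplicate per run.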

The test system of a further experiment is Pichia kudriavzevii. As to the kind of experiment: Antifungal activity against Candida krusei ATCC 6258 after 48 hrs by twofold serial dilution technique. As to conditions: ATCC 6258, 48 h. A digest of the protocol: (§2)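 Yeasts were subcultured on SDA at 35 °C for 24-48 h and passaged twice. Broth microdilution followed CLSI M27-A in RPMI-1640 with L-glutamine, MOPS-buffered to pH 7. Inoculum was McFarland 0.5 (10⁶ cfu/ml) diluted to 10⁴ cfu/ml, giving 10³ cfu/ml per well. Incubated at 35 °C in a humid chamber and read at 48 h as the lowest concentration with no macroscopic growth. Triplicate per run.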

The subject of experiment [2] is Escherichia coli. The experiment in a line: Antibacterial activity against Escherichia coli ATCC 25922 after 24 hrs by twofold serial dilution technique. To be noted: ATCC 25922, 24 h. In a few lines: as §1
Experiment [3] relates to Bacillus subtilis. As to the kind of experiment: Antibacterial activity against ceftriaxone-resistant Bacillus subtilis isolate after 24 hrs by twofold serial dilution technique. In a few lines: (§3)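 Broth microdilution in Mueller-Hinton broth. Strains were subcultured overnight on MHA at 37 °C and passaged at least twice. McFarland 0.5 cultures […] were diluted to 10⁵ cfu/ml, giving 10⁴ cfu/ml per well, against two-fold dilutions from 1000 to 0.06. Solvent and medium controls were included. Plates were held at 37 °C in a humid chamber for 24 h, in triplicate. MIC is the lowest concentration with no macroscopic growth.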

In experiment [4] the test system is Staphylococcus aureus. The experiment in a line: Antibacterial activity against methicillin-resistant Staphylococcus aureus isolate after 24 hrs by twofold serial dilution technique. A digest of the protocol: as §3
Experiment [5] relates to Bacillus subtilis. The experiment in a line: Antibacterial activity against Bacillus subtilis ATCC 6633 after 24 hrs by twofold serial dilution technique. As to conditions: ATCC 6633, 24 h. A digest of the protocol:
as §3

Experiment [6] has as its system Candida albicans. As to the kind of experiment: Antifungal activity against biofilm-positive Candida albicans isolate after 48 hrs by twofold serial dilution technique. A digest of the protocol: as §2
The subject of experiment [7] is Klebsiella pneumoniae. The experiment in a line: Antibacterial activity against Klebsiella pneumoniae isolate containing extended spectrum beta lactamase after 24 hrs by twofold serial dilution technique. In a few lines:
as §1

The test system of experiment [8] is Candida albicans. As to the kind of experiment: Antifungal activity against Candida albicans ATCC 10231 after 48 hrs by twofold serial dilution technique. To be noted: ATCC 10231, 48 h. A digest of the protocol:
as §2

For experiment [9], the system named is Pseudomonas aeruginosa. The experiment in a line: Antibacterial activity against Pseudomonas aeruginosa […] after 24 hrs by twofold serial dilution technique. A digest of the protocol: as §1
For experiment [10], the system named is Escherichia coli. The experiment in a line: Antibacterial activity against Escherichia coli isolate containing extended spectrum beta lactamase after 24 hrs by twofold serial dilution technique. A digest of the protocol:
as §1

In experiment [11] the test system is Pseudomonas aeruginosa. The experiment in a line: Antibacterial activity against gentamicin-resistant Pseudomonas aeruginosa isolate after 24 hrs by twofold serial dilution technique. A digest of the protocol:
as §3

The subject of experiment [12] is Klebsiella pneumoniae. The experiment in a line: Antibacterial activity against Klebsiella pneumoniae RSHM 574 after 24 hrs by twofold serial dilution technique. A digest of the protocol: as §1

≈ marks a conversion by molar mass, not a printed value.

Turning to `Cc1ccc(Cc2nc3cc(NC(=O)c4cc5ccccc5o4)ccc3o2)cc1`, the MIC against Staphylococcus aureus [1] was found to be 125 µg/mL (≈ 327 µM); with Pichia kudriavzevii, 250 µg/mL (≈ 654 µM); against Escherichia coli [2], 62.5 µg/mL (≈ 163 µM); in the experiment with Bacillus subtilis [3] it was 125 µg/mL (≈ 327 µM); against Staphylococcus aureus [4], 62.5 µg/mL (≈ 163 µM); in the experiment on Bacillus subtilis [5] it was 125 µg/mL (≈ 327 µM). In addition, the MIC in the experiment with Candida albicans [6] came to 62.5 µg/mL (≈ 163 µM); with Klebsiella pneumoniae [7] it was 125 µg/mL (≈ 327 µM); against Candida albicans [8], 62.5 µg/mL (≈ 163 µM); with Pseudomonas aeruginosa [9] it was 62.5 µg/mL (≈ 163 µM); against Escherichia coli [10] it was 125 µg/mL (≈ 327 µM); with Pseudomonas aeruginosa [11], 125 µg/mL (≈ 327 µM). The molecule further came in with an MIC in the experiment with Klebsiella pneumoniae [12] of 62.5 µg/mL (≈ 163 µM).
With `CC1COc2c(N3CCN(C)CC3)c(F)cc3c(=O)c(C(=O)O)cn1c23` (centres undefined) [OFLOXACIN], the MIC in the experiment with Staphylococcus aureus [1] turned out to be 0.12 µg/mL (≈ 0.332 µM); against Bacillus subtilis [3], 3.9 µg/mL (≈ 10.8 µM); with Staphylococcus aureus [4], 1.9 µg/mL (≈ 5.26 µM); against Bacillus subtilis [5], 0.12 µg/mL (≈ 0.332 µM); with Klebsiella pneumoniae [7], 3.9 µg/mL (≈ 10.8 µM); against Pseudomonas aeruginosa [9] it was 62.5 µg/mL (≈ 173 µM). Besides, the MIC with Escherichia coli [10] was found to be 7.8 µg/mL (≈ 21.6 µM); with Pseudomonas aeruginosa [11], 62.5 µg/mL (≈ 173 µM); with Klebsiella pneumoniae [12], 0.12 µg/mL (≈ 0.332 µM).
As for `CC(C)(C)c1ccc(-c2nc3cc(NC(=O)c4cc5ccccc5o4)ccc3o2)cc1`, the MIC against Staphylococcus aureus [1] was determined as 125 µg/mL (≈ 305 µM); against Pichia kudriavzevii it was 125 µg/mL (≈ 305 µM); against Escherichia coli [2], 62.5 µg/mL (≈ 152 µM); against Bacillus subtilis [3], 125 µg/mL (≈ 305 µM); in the experiment on Staphylococcus aureus [4], 62.5 µg/mL (≈ 152 µM); in the experiment with Bacillus subtilis [5], 125 µg/mL (≈ 305 µM). For the same molecule, the MIC came to 62.5 µg/mL (≈ 152 µM) with Candida albicans [6]; 125 µg/mL (≈ 305 µM) in the experiment on Klebsiella pneumoniae [7]; 62.5 µg/mL (≈ 152 µM) in the experiment on Candida albicans [8]; 62.5 µg/mL (≈ 152 µM) against Pseudomonas aeruginosa [9]; 125 µg/mL (≈ 305 µM) with Escherichia coli [10]; 125 µg/mL (≈ 305 µM) with Pseudomonas aeruginosa [11]. This molecule also came in with an MIC against Klebsiella pneumoniae [12] of 62.5 µg/mL (≈ 152 µM).
On to `O=C(Nc1ccc2oc(Cc3ccc(F)cc3)nc2c1)c1cc2ccccc2o1`, for which the MIC against Staphylococcus aureus [1] is 125 µg/mL (≈ 324 µM); in the experiment with Pichia kudriavzevii, 250 µg/mL (≈ 647 µM); against Escherichia coli [2] it was 62.5 µg/mL (≈ 162 µM); against Bacillus subtilis [3], 125 µg/mL (≈ 324 µM); in the experiment with Staphylococcus aureus [4], 62.5 µg/mL (≈ 162 µM); with Bacillus subtilis [5], 125 µg/mL (≈ 324 µM). Besides, the MIC in the experiment on Candida albicans [6] is 62.5 µg/mL (≈ 162 µM); with Klebsiella pneumoniae [7], 125 µg/mL (≈ 324 µM); against Candida albicans [8], 62.5 µg/mL (≈ 162 µM); against Pseudomonas aeruginosa [9], 62.5 µg/mL (≈ 162 µM); with Escherichia coli [10], 125 µg/mL (≈ 324 µM); against Pseudomonas aeruginosa [11] it was 125 µg/mL (≈ 324 µM). In the experiment on Klebsiella pneumoniae [12], the MIC was found to be 62.5 µg/mL (≈ 162 µM).
Regarding `CC1(C)S[C@@H]2[C@H](NC(=O)[C@H](N)c3ccccc3)C(=O)N2[C@H]1C(=O)O.O.O.O` [AMPICILLIN TRIHYDRATE], the MIC in the experiment with Staphylococcus aureus [1] was found to be 0.48 µg/mL; in the experiment with Escherichia coli [2], 3.9 µg/mL; with Bacillus subtilis [3], 0.48 µg/mL; in the experiment with Staphylococcus aureus [4], 1.9 µg/mL; with Bacillus subtilis [5] it was 0.48 µg/mL; with Klebsiella pneumoniae [7], 15.6 µg/mL. For the same molecule, the MIC is greater than 500 µg/mL with Pseudomonas aeruginosa [9], greater than 15.6 µg/mL against Escherichia coli [10], greater than 500 µg/mL in the experiment on Pseudomonas aeruginosa [11] and 0.48 µg/mL in the experiment on Klebsiella pneumoniae [12].
For `O=C(Nc1ccc2oc(-c3ccccc3Br)nc2c1)c1cc2ccccc2o1`, the MIC is 125 µg/mL (≈ 289 µM) with Staphylococcus aureus [1]; 250 µg/mL (≈ 577 µM) against Pichia kudriavzevii; 62.5 µg/mL (≈ 144 µM) against Escherichia coli [2]; 125 µg/mL (≈ 289 µM) in the experiment on Bacillus subtilis [3]; 31.2 µg/mL (≈ 72.1 µM) against Staphylococcus aureus [4]; 500 µg/mL (≈ 1150 µM) against Bacillus subtilis [5]. For the same molecule, the MIC in the experiment on Candida albicans [6] amounted to 62.5 µg/mL (≈ 144 µM); in the experiment on Klebsiella pneumoniae [7], 125 µg/mL (≈ 289 µM); against Candida albicans [8], 62.5 µg/mL (≈ 144 µM); against Pseudomonas aeruginosa [9], 62.5 µg/mL (≈ 144 µM); against Escherichia coli [10], 125 µg/mL (≈ 289 µM); with Pseudomonas aeruginosa [11] it was 62.5 µg/mL (≈ 144 µM). In the experiment with Klebsiella pneumoniae [12], this molecule displayed an MIC of 62.5 µg/mL (≈ 144 µM).
For the molecule `CO[C@H]1/C=C/O[C@@]2(C)Oc3c(C)c(O)c4c(O)c(c(/C=N/N5CCN(C)CC5)c(O)c4c3C2=O)NC(=O)/C(C)=C\C=C\[C@H](C)[C@H](O)[C@@H](C)[C@@H](O)[C@@H](C)[C@H](OC(C)=O)[C@@H]1C` [RIFAMPIN], the MIC against Staphylococcus aureus [1] was found to be 0.06 µg/mL (≈ 0.0729 µM); in the experiment with Escherichia coli [2], 1.9 µg/mL (≈ 2.31 µM); against Bacillus subtilis [3], 3.9 µg/mL (≈ 4.74 µM); against Staphylococcus aureus [4], 0.9 µg/mL (≈ 1.09 µM); in the experiment with Bacillus subtilis [5], 0.12 µg/mL (≈ 0.146 µM); in the experiment on Klebsiella pneumoniae [7] it was 7.8 µg/mL (≈ 9.48 µM). For the same molecule, the MIC with Pseudomonas aeruginosa [9] is greater than 500 µg/mL; against Escherichia coli [10] it was 3.9 µg/mL (≈ 4.74 µM); against Pseudomonas aeruginosa [11] it was greater than 500 µg/mL; in the experiment on Klebsiella pneumoniae [12], 1.9 µg/mL (≈ 2.31 µM).
For the molecule `O=C(Nc1ccc2oc(Cc3ccc(Cl)cc3)nc2c1)c1cc2ccccc2o1`, the MIC was determined as 125 µg/mL (≈ 310 µM) against Staphylococcus aureus [1]; 125 µg/mL (≈ 310 µM) in the experiment on Pichia kudriavzevii; 62.5 µg/mL (≈ 155 µM) in the experiment with Escherichia coli [2]; 125 µg/mL (≈ 310 µM) in the experiment on Bacillus subtilis [3]; 125 µg/mL (≈ 310 µM) against Staphylococcus aureus [4]; 125 µg/mL (≈ 310 µM) with Bacillus subtilis [5]. Besides, the MIC in the experiment on Candida albicans [6] amounted to 62.5 µg/mL (≈ 155 µM); with Klebsiella pneumoniae [7], 125 µg/mL (≈ 310 µM); in the experiment with Candida albicans [8] it was 62.5 µg/mL (≈ 155 µM); against Pseudomonas aeruginosa [9], 31.2 µg/mL (≈ 77.6 µM); against Escherichia coli [10] it was 125 µg/mL (≈ 310 µM); in the experiment on Pseudomonas aeruginosa [11] it was 125 µg/mL (≈ 310 µM). In the experiment on Klebsiella pneumoniae [12], this molecule came in with an MIC of 62.5 µg/mL (≈ 155 µM).

The record behind these values is ChEMBL document CHEMBL1154447, “Synthesis, antimicrobial activity, pharmacophore analysis of some new 2-(substitutedphenyl/benzyl)-5-[(2-benzofuryl)carboxamido]benzoxazoles” (2008).
